Test results as given in ChEMBL document CHEMBL1123402, “Saturated analogues of poison ivy allergens. Synthesis of trans,trans- and cis,trans-3-alkyl-1,2-cyclohexanediols and sensitizing properties in allergic contact dermatitis” (1986).
Where “and” joins values, the source holds several entries; their conditions need not be identical. Equal entries are not always repeated.

Legend:
[1] = species: Cavia porcellus; assay: Ability to induce allergic contact dermatitis in guinea pig at 3.8 umol (3 injections)of the compound and expressed as no. of positive animals out of 8; type: functional
Outline: (§1)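 Guinea pigs sensitized with the alkylcyclohexanediol in Freund complete adjuvant (3-injection schedule per curator). Elicitation by open epicutaneous test of the dose in ethanol. Read at 48 h on a scale: 0 none, 0.5 slight partial erythema, 1 erythema over the whole area, 2 erythema plus swelling, 3 swelling well beyond the area. FCA-treated control groups of eight animals.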

[2] = species: Cavia porcellus; assay: Ability to induce allergic contact dermatitis in guinea pig at 3.8 umol (5 injections) and expressed as no. of positive animals out of 8; type: functional
Outline: (§2)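 Sensitization by the FCAT method with five injections: the first sensitization was boosted by two injections of alkylcyclohexanediol in Freund complete adjuvant 1 week after the first test. Open epicutaneous challenge used the stated dose in ethanol, read at 48 h on a 0–3 erythema/swelling scale. Irritation thresholds were set on FCA-injected controls, with groups of eight per experiment.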

[3] = species: Cavia porcellus; assay: Ability to induce allergic contact dermatitis in guinea pig at 7.6 umol (3 injections)of the compound and expressed as no. of positive animals out of 8; type: functional; outline: as §1
[4] = species: Cavia porcellus; assay: Allergic contact dermatitis in guinea pig at 3.8 umol (3 injections) and expressed as number of animals reading with a test intensity of 0; type: functional; outline: as §1
[5] = species: Cavia porcellus; assay: Allergic contact dermatitis in guinea pig at 7.6 umol (3 injections) and expressed as number of animals reading with a test intensity of 0; type: functional; outline: as §1
[6] = species: Cavia porcellus; assay: Allergic contact dermatitis in guinea pig at 7.6 umol (3 injections) and expressed as number of animals reading with a test intensity of 0.5; type: functional; outline: as §1
[7] = species: Cavia porcellus; assay: Allergic contact dermatitis in guinea pig at 7.6 umol (3 injections) and expressed as number of animals reading with a test intensity of 2; type: functional; outline: as §1
[8] = species: Cavia porcellus; assay: Allergic contact dermatitis in guinea pig at 7.6 umol (5 injections) and expressed as number of animals reading with a test intensity of 0.5; type: functional; outline: as §2
[9] = species: Cavia porcellus; assay: Ability to induce allergic contact dermatitis in guinea pig at 3.8 umol (3 injections) and expressed as average skin reaction; type: functional; outline: as §1
[10] = species: Cavia porcellus; assay: Ability to induce allergic contact dermatitis in guinea pig at 3.8 umol (5 injections) and expressed as average skin reaction; type: functional; outline: as §2
[11] = species: Cavia porcellus; assay: Ability to induce allergic contact dermatitis in guinea pig at 7.6 umol (3 injections) and expressed as average skin reaction; type: functional; outline: as §1
[12] = species: Cavia porcellus; assay: Allergic contact dermatitis in guinea pig at 7.6 umol (5 injections) and expressed as number of animals reading with a test intensity of 2; type: functional; outline: as §2
[13] = species: Cavia porcellus; assay: Allergic contact dermatitis in guinea pig at 3.8 umol (3 injections) and expressed as number of animals reading with a test intensity of 0.5; type: functional; outline: as §1
[14] = species: Cavia porcellus; assay: Allergic contact dermatitis in guinea pig at 3.8 umol (3 injections) and expressed as number of animals reading with a test intensity of 1; type: functional; outline: as §1
[15] = species: Cavia porcellus; assay: Allergic contact dermatitis in guinea pig at 3.8 umol (3 injections) and expressed as number of animals reading with a test intensity of 2; type: functional; outline: as §1
[16] = species: Cavia porcellus; assay: Allergic contact dermatitis in guinea pig at 3.8 umol (5 injections) and expressed as number of animals reading with a test intensity of 0; type: functional; outline: as §2
[17] = species: Cavia porcellus; assay: Allergic contact dermatitis in guinea pig at 3.8 umol (5 injections) and expressed as number of animals reading with a test intensity of 0.5; type: functional; outline: as §2
[18] = species: Cavia porcellus; assay: Allergic contact dermatitis in guinea pig at 3.8 umol (5 injections) and expressed as number of animals reading with a test intensity of 1; type: functional; outline: as §2
[19] = species: Cavia porcellus; assay: Allergic contact dermatitis in guinea pig at 3.8 umol (5 injections) and expressed as number of animals reading with a test intensity of 2; type: functional; outline: as §2
[20] = species: Cavia porcellus; assay: Allergic contact dermatitis in guinea pig at 7.6 umol (3 injections) and expressed as number of animals reading with a test intensity of 1; type: functional; outline: as §1
[21] = species: Cavia porcellus; assay: Allergic contact dermatitis in guinea pig at 14 umol (3 injections) and expressed as number of animals reading with a test intensity of 2; type: functional; outline: as §1
[22] = species: Cavia porcellus; assay: Allergic contact dermatitis in guinea pig at 14 umol (5 injections) and expressed as number of animals reading with a test intensity of 2; type: functional; outline: as §2
[23] = species: Cavia porcellus; assay: Allergic contact dermatitis in guinea pig at 14 umol (3 injections) and expressed as number of animals reading with a test intensity of 0; type: functional; outline: as §1
[24] = species: Cavia porcellus; assay: Allergic contact dermatitis in guinea pig at 14 umol (3 injections) and expressed as number of animals reading with a test intensity of 0.5; type: functional; outline: as §1
[25] = species: Cavia porcellus; assay: Allergic contact dermatitis in guinea pig at 14 umol (5 injections) and expressed as number of animals reading with a test intensity of 0; type: functional; outline: as §2
[26] = species: Cavia porcellus; assay: Allergic contact dermatitis in guinea pig at 14 umol (5 injections) and expressed as number of animals reading with a test intensity of 0.5; type: functional; outline: as §2
[27] = species: Cavia porcellus; assay: Allergic contact dermatitis in guinea pig at 14 umol (5 injections) and expressed as number of animals reading with a test intensity of 1; type: functional; outline: as §2
[28] = species: Cavia porcellus; assay: Ability to induce allergic contact dermatitis in guinea pig at 14 umol (3 injections)of the compound and expressed as no. of positive animals out of 8; type: functional; outline: as §1
[29] = species: Cavia porcellus; assay: Ability to induce allergic contact dermatitis in guinea pig at 14 umol (5 injections)of the compound and expressed as no. of positive animals out of 8; type: functional; outline: as §2
[30] = species: Cavia porcellus; assay: Ability to induce allergic contact dermatitis in guinea pig at 3.8 umol (5 injections)of the compound and expressed as no. of positive animals out of 8; type: functional; outline: as §2
[31] = species: Cavia porcellus; assay: Ability to induce allergic contact dermatitis in guinea pig at 7.6 umol (5 injections)of the compound and expressed as no. of positive animals out of 8; type: functional; outline: as §2
[32] = species: Cavia porcellus; assay: Ability to induce allergic contact dermatitis in guinea pig at 14 umol (3 injections) and expressed as average skin reaction; type: functional; outline: as §1
[33] = species: Cavia porcellus; assay: Ability to induce allergic contact dermatitis in guinea pig at 14 umol (5 injections) and expressed as average skin reaction; type: functional; outline: as §2
[34] = species: Cavia porcellus; assay: (§3) Allergic contact dermatitis in guinea pig at 7.6 umol (5 injections) and expressed as number of animals reading with a test intensity of 1; type: functional; outline: as §2
[35] = species: Cavia porcellus; assay: Allergic contact dermatitis in guinea pig at 7.6 umol (5 injections) and expressed as number of animals reading with a test intensity of 0; type: functional; outline: as §2
[36] = species: Cavia porcellus; assay: Allergic contact dermatitis in guinea pig at 14 umol (3 injections) and expressed as number of animals reading with a test intensity of 1; type: functional; outline: as §1
[37] = species: Cavia porcellus; assay: (§4) Ability to induce allergic contact dermatitis in guinea pig at 7.6 umol (5 injections) and expressed as average skin reaction; type: functional; outline: as §2
[38] = species: Cavia porcellus; assay: as §4; type: functional; outline: as §2; remark: listed apart in the source
[39] = species: Cavia porcellus; assay: as §3; type: functional; outline: as §2; remark: listed apart in the source
[40] = species: Cavia porcellus; assay: Ability to induce allergic contact dermatitis in guinea pig at 3.8 umol (3 injections)of the compound and expressed as no. of positive animals out of 8
[41] = species: Cavia porcellus; assay: Ability to induce allergic contact dermatitis in guinea pig at 3.8 umol (3 injections)of the compound and expressed as no. of positive animals out of 16; type: functional; outline: as §1
[42] = species: Cavia porcellus; assay: Ability to induce allergic contact dermatitis in guinea pig at 3.8 umol (5 injections)of the compound and expressed as no. of positive animals out of 16; type: functional
[43] = species: Cavia porcellus; assay: Ability to induce allergic contact dermatitis in guinea pig at 7.6 umol (3 injections)of the compound and expressed as no. of positive animals out of 16; type: functional; outline: as §1
[44] = species: Cavia porcellus; assay: Ability to induce allergic contact dermatitis in guinea pig at 7.6 umol (5 injections)of the compound and expressed as no. of positive animals out of 16; type: functional

Compound | No. of animals [4] | No. of animals [5] | No. of animals [6] | No. of animals [8] | Average skin reaction [9] | Average skin reaction [10] | Average skin reaction [11] | No. of animals [12] | No. of animals [13] | No. of animals [14] | No. of animals [15] | No. of animals [16] | No. of animals [17] | No. of animals [18] | No. of animals [19] | No. of animals [20] | also measured
CCCCCCCCCCCCCCC[C@H]1CCC[C@H](O)[C@@H]1O | 3 | 1 | 6 | 2 and 1 | 0.3 | 0.5 | 0.5 | 0 | 5 | 0 | 0 | 2 | 4 | 2 | 0 | 1 | No. of positive animals [1]: 5; No. of positive animals [2]: 6; No. of positive animals [3]: 7; No. of animals [7]: 0
CCCCCCCCCC[C@H]1CCC[C@@H](O)[C@@H]1O | 4 | – | – | – | 0.3 | 0.5 | – | 0 | 3 | 1 | 0 | 2 | 4 | 2 | 0 | – | No. of animals [21]: 2; No. of animals [22]: 2; No. of animals [23]: 2; No. of animals [24]: 2; No. of animals [25]: 1; No. of animals [26]: 3; No. of animals [27]: 2; No. of positive animals [28]: 6; No. of positive animals [29]: 7; No. of positive animals [30]: 6; No. of positive animals [31]: 6 and 7; Average skin reaction [32]: 0.9; Average skin reaction [33]: 0.9; No. of animals [34]: 5; No. of animals [35]: 2 and 1; No. of animals [36]: 2; Average skin reaction [37]: 0.7; Average skin reaction [38]: 0.5; No. of animals [39]: 1; No. of positive animals [40]: 4
CCCCCCCCCCCCCCC[C@H]1CCC[C@@H](O)[C@@H]1O | 4 | 2 | 2 | 2 and 1 | 0.5 | 0.8 | 0.8 | 0 | 8 | 4 | 0 | 2 | 4 | 9 | 1 | 12 | No. of positive animals [41]: 12; No. of positive animals [42]: 14; No. of positive animals [43]: 14; No. of positive animals [44]: 15
